Results: ChEMBL document CHEMBL3233006 (J Med Chem, 2014)
The source made the active and inactive calls. The calls are words filed in the database; no cut-off is given here.

Experiments:
[1] = biological target: Serine/threonine-protein kinase B-raf (Homo sapiens, UniProt P15056, V600E); assay: Inhibition of BRAF V600E mutant (unknown origin) after 1 to 1.5 hrs by FRET-based Z'-Lyte assay
Method in brief: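 Z′-Lyte FRET cascade assay in 10 μL. Incubated 1 h at room temperature, then development reagent 1 h, then stop reagent. Controls: phospho-peptide, no ATP, and 4% DMSO solution. Means of 2 independent experiments.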

[2] = biological target: T1, Epidermal growth factor receptor (Homo sapiens, UniProt P00533); assay: Inhibition of EGFR (unknown origin) after 1 to 1.5 hrs by FRET-based Z'-Lyte assay
[3] = test system: SK-MEL-28; assay: cells; type: functional, cell-based; settings: Homo sapiens, SK-MEL-28, 68 h
[4] = cells; type: functional; settings: Homo sapiens, 68 h
[5] = test system: HT-29; assay: Antiproliferative activity against human HT-29 cells harboring BRAF V600E mutant and EGFR after 68 hrs […]; type: functional, cell-based; settings: HT-29, 68 h
[6] = test system: COLO 205; assay: Antiproliferative activity against human COLO205 cells harboring BRAF V600E mutant and EGFR after 68 hrs by MTS assay; type: functional, cell-based; settings: COLO 205, 68 h
[7] = test system: HCT-116; assay: Antiproliferative activity against human HCT116 cells harboring wild-type BRAF and EGFR after 68 hrs […]; type: functional, cell-based; settings: HCT-116, 68 h
[8] = test system: LoVo; assay: Antiproliferative activity against human LoVo cells harboring wild-type BRAF after 68 hrs by […]; type: functional, cell-based
[9] = test system: WiDr; assay: Antiproliferative activity against human WiDr cells harboring BRAF V600E mutant and EGFR after 68 hrs […]; type: functional, cell-based
[10] = organism: Homo sapiens; assay: Inhibition of MAPK-mediated ERK phosphorylation at Thr202/Tyr204 in human SK-MEL-28-PR30 cells at 1 uM after 24 hrs by Western blotting analysis; type: cell-based
Method in brief: (§1)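 Time-course western blot with treatment at 1.0 μM. SK-MEL-28-PR30 or WiDr cells exposed for 2, 24 and 48 h. RIPA lysates quantified by BCA, equal protein blotted on PVDF, and probed for phospho-ERK (T202/Y204), total ERK and GAPDH.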

[11] = organism: Homo sapiens; assay: Inhibition of MAPK-mediated ERK phosphorylation at Thr202/Tyr204 in human SK-MEL-28-PR30 cells at 1 uM after 48 hrs by Western blotting analysis; type: cell-based; method in brief: as §1
[12] = biological target: Receptor tyrosine-protein kinase erbB-2 (Homo sapiens) (UniProt P04626); assay: Inhibition of ERBB2 (unknown origin) at 1 uM by KINOMEscan assay
Method in brief: (§2)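 KINOMEscan binding screen across a panel of 456 kinases (including 395 distinct wild-type kinases), with test compound at 1.0 μM.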

[13] = biological target: Receptor tyrosine-protein kinase erbB-4 (Homo sapiens) (UniProt Q15303); assay: Inhibition of ERBB4 (unknown origin) at 1 uM by KINOMEscan assay; method in brief: as §2
[14] = biological target: Platelet-derived growth factor receptor beta (Homo sapiens) (UniProt P09619); assay: Inhibition of PDGFRbeta (unknown origin) at 1 uM by KINOMEscan assay; method in brief: as §2
[15] = organism: Homo sapiens; assay: Inhibition of MAPK-mediated ERK phosphorylation at Thr202/Tyr204 in human SK-MEL-28-PR30 cells after 2 hrs by Western blotting analysis; type: cell-based
Method in brief: (§3)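 1 × 10⁶ cells seeded overnight in 6-cm dishes, then treated 2 h with 3, 1 or 0.3 μM in fresh medium; 1‰ DMSO as control. RIPA lysates, protein quantified by BCA, equal loads run on PVDF blots. Blocked 1 h at room temperature, then probed for EGFR, phospho-EGFR (Tyr1068), ERK, phospho-ERK (T202/Y204) and GAPDH.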

[16] = biological target: T1, Epidermal growth factor receptor; assay: Inhibition of EGFR phosphorylation at Tyr1068 in human SK-MEL-28-PR30 cells after 2 hrs by Western blotting analysis; type: cell-based; method in brief: as §3
[17] = organism: Homo sapiens; assay: Effect on total EGFR protein level in human SK-MEL-28-PR30 cells after 2 hrs by Western blotting analysis; type: functional, cell-based; method in brief: as §3
[18] = organism: Homo sapiens; assay: Effect on total ERK protein level in human SK-MEL-28-PR30 cells after 2 hrs by Western blotting analysis; type: functional, cell-based; method in brief: as §3
[19] = test system: WiDr; assay: Inhibition of MAPK-mediated ERK phosphorylation at Thr202/Tyr204 in human WiDr cells after 2 hrs by Western blotting analysis; type: cell-based; method in brief: as §3
[20] = test system: HT-29; assay: Inhibition of MAPK-mediated ERK phosphorylation at Thr202/Tyr204 in human HT-29 cells after 2 hrs by Western blotting analysis; type: cell-based; method in brief: as §3
[21] = test system: A-375; assay: Inhibition of MAPK-mediated ERK phosphorylation at Thr202/Tyr204 in human A375 cells after 2 hrs by Western blotting analysis; type: cell-based; method in brief: as §3
[22] = biological target: T1, Epidermal growth factor receptor; assay: Inhibition of EGFR phosphorylation at Tyr1068 in human WiDr cells after 2 hrs by Western blotting analysis; type: cell-based; method in brief: as §3
[23] = biological target: T1, Epidermal growth factor receptor; assay: Inhibition of EGFR phosphorylation at Tyr1068 in human HT-29 cells after 2 hrs by Western blotting analysis; type: cell-based; method in brief: as §3
[24] = biological target: T1, Epidermal growth factor receptor; assay: Inhibition of EGFR phosphorylation at Tyr1068 in human A375 cells after 2 hrs by Western blotting analysis; type: cell-based; settings: A-375; method in brief: as §3
[25] = test system: WiDr; assay: Inhibition of MAPK-mediated ERK phosphorylation at Thr202/Tyr204 in human WiDr cells at 1 uM after 2 to 48 hrs by Western blotting analysis; type: cell-based; method in brief: as §1

Sequence of Serine/threonine-protein kinase B-raf (P15056 2-766 V600E limits assumed): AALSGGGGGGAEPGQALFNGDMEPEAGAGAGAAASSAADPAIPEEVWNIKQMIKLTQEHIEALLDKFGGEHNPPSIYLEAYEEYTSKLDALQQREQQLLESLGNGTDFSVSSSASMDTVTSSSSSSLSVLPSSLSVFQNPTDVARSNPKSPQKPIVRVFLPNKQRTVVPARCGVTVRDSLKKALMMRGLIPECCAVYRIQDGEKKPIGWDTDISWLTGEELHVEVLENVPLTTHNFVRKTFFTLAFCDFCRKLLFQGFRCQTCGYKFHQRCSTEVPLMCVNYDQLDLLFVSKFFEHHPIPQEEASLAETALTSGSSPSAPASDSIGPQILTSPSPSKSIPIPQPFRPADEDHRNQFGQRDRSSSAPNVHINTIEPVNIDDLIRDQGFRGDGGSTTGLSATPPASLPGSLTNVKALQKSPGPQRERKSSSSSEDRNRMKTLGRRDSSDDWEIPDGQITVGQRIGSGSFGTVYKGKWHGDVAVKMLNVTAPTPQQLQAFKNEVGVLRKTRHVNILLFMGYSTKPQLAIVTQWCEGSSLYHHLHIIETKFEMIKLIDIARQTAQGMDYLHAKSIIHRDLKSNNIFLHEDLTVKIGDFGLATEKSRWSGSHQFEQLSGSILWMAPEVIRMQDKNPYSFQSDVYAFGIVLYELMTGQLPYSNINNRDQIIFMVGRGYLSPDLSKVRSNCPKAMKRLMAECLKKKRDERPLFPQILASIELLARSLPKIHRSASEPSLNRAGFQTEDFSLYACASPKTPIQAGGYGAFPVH
T1 sequence (P00533 whole entry): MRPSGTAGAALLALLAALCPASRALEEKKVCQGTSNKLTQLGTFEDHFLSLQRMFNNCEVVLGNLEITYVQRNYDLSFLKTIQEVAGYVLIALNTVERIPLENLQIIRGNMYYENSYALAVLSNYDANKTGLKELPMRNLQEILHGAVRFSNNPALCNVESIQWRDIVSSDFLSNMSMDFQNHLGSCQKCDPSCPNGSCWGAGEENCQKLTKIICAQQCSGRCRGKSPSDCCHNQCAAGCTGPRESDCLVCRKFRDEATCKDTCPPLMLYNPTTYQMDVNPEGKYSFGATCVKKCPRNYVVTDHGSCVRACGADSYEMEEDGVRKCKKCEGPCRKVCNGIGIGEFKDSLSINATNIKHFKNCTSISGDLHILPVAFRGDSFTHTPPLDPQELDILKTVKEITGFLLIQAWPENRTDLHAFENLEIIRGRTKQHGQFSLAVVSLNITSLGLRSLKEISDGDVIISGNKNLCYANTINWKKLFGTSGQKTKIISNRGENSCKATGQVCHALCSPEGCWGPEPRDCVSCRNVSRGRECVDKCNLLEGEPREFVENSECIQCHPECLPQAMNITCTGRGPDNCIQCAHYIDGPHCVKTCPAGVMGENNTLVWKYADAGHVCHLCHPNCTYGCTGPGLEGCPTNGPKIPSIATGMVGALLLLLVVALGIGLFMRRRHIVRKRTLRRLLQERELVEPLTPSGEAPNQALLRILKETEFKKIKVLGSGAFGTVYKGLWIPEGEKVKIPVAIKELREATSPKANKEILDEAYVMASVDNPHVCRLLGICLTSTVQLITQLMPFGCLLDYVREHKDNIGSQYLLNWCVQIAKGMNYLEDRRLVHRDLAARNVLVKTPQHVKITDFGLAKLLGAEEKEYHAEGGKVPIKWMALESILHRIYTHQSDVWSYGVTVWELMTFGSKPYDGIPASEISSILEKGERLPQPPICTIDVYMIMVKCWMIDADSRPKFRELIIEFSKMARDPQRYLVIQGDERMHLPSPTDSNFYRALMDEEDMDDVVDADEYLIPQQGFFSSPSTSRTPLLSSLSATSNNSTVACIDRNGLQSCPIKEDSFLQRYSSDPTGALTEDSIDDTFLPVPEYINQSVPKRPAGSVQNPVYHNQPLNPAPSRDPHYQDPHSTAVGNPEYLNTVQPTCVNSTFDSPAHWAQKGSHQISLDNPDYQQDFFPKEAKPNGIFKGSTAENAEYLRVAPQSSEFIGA
Sequence of Receptor tyrosine-protein kinase erbB-2 (Homo sapiens) (P04626 whole entry): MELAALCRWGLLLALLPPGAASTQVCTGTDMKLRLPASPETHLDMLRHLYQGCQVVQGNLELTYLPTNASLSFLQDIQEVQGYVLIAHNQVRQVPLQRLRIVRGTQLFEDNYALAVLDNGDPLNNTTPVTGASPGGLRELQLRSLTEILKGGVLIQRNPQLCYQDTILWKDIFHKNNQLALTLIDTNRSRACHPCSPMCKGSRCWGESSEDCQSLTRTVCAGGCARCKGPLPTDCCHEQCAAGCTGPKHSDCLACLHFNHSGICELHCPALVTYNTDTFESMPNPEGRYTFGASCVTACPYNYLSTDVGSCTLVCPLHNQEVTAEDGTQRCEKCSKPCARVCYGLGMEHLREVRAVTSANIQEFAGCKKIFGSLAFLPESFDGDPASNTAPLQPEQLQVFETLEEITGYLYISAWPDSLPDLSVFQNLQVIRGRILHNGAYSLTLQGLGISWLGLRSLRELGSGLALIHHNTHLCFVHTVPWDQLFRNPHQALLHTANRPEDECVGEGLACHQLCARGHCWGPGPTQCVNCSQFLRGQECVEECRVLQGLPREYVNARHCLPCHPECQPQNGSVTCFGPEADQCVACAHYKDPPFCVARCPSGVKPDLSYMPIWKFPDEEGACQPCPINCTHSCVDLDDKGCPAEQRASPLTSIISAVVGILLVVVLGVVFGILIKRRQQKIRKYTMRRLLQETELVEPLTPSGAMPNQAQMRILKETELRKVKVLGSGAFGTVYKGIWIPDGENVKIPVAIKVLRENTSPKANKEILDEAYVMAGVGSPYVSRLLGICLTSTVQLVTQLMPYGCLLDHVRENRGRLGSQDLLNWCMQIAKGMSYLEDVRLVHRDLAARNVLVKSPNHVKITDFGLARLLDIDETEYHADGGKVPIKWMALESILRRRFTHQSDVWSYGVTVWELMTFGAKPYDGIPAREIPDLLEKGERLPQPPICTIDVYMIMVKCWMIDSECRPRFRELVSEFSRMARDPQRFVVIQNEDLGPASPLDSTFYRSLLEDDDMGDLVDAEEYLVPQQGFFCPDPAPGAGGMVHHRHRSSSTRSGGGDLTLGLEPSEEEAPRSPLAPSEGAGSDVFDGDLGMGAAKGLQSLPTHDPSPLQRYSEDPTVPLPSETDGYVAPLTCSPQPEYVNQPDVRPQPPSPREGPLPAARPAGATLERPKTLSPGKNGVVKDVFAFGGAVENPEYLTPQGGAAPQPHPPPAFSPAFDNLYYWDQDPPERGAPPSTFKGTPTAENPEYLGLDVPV
Sequence of Platelet-derived growth factor receptor beta (Homo sapiens) (P09619 whole entry): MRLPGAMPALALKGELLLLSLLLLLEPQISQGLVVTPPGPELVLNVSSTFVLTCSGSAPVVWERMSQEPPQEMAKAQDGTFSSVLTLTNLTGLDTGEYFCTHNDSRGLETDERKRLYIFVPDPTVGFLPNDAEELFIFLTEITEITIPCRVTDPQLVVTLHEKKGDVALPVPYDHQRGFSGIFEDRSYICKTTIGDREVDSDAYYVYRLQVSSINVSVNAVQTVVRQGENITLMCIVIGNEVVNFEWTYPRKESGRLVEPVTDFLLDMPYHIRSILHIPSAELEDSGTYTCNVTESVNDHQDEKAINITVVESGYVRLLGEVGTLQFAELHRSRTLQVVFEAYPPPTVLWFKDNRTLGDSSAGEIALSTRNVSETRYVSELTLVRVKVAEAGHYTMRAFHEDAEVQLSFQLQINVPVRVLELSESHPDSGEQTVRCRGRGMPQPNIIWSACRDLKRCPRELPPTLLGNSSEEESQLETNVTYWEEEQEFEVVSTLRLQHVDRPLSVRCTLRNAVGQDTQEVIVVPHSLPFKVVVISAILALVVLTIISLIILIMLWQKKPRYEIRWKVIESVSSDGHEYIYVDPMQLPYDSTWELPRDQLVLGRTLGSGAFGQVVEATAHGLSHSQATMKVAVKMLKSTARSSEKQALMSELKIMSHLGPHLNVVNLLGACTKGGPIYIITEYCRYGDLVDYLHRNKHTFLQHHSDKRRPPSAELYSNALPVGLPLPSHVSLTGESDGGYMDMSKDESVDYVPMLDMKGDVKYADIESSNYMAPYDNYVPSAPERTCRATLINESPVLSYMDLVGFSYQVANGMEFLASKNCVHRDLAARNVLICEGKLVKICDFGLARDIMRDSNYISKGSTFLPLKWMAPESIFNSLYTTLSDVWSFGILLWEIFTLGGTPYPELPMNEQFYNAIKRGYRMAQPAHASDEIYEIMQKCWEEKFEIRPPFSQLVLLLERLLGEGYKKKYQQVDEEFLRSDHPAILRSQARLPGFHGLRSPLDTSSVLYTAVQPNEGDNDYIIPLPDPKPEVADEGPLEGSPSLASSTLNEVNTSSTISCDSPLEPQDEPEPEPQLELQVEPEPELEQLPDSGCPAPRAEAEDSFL

Structure (SMILES)	IC50 [1] [nM]	IC50 [2] [nM]	IC50 [3] [nM]	IC50 [4] [nM]	also measured
Cc1ccc(C(=O)Nc2ccc(CN3CCN(C)CC3)c(C(F)(F)F)c2)cc1NC(=O)c1cnc(NC2CCCCC2)nc1	37	47	2380	2730	
Cc1ccc(C(=O)Nc2ccc(CN3CCN(C)CC3)c(C(F)(F)F)c2)cc1NC(=O)c1cnc2[nH]ncc2c1	48	30	540	780	IC50 [5]: 780 nM; IC50 [6]: 360 nM; IC50 [7]: 1380 nM; IC50 [8]: 480 nM; IC50 [9]: 1350 nM
Cc1ccc(C(=O)Nc2ccc(CN3CCN(C)CC3)c(C(F)(F)F)c2)cc1NC(=O)c1ccccn1	573		> 20000	10700	
Cc1ccc(C(=O)Nc2ccc(CN3CCN(C)CC3)c(C(F)(F)F)c2)cc1NC(=O)c1cnc(NC2CCCC2)nc1	230	33	2040	1240	
Cc1ccc(C(=O)Nc2ccc(CN3CCN(C)CC3)c(C(F)(F)F)c2)cc1NC(=O)c1cnc(Nc2ccccc2)nc1	210	6	1700	900	
Cc1ccc(C(=O)Nc2ccc(CN3CCN(C)CC3)c(C(F)(F)F)c2)cc1NC(=O)c1ccncc1	110	> 10000	> 20000	> 20000	
CCc1ccc(C(=O)Nc2ccc(CN3CCN(C)CC3)c(C(F)(F)F)c2)cc1NC(=O)c1cnc2[nH]ccc2c1	360	99	910	490	
Cc1ccc(C(=O)Nc2ccc(CN3CCN(C)CC3)c(C(F)(F)F)c2)cc1NC(=O)c1cnc(N)nc1	410	43	1840	1890	
Cc1ccc(C(=O)Nc2ccc(CN3CCN(C)CC3)c(C(F)(F)F)c2)cc1NC(=O)c1ccc(O)nc1	> 10000	1330	> 20000	> 20000	
Cc1ccc(C(=O)Nc2ccc(CN3CCN(C)CC3)c(C(F)(F)F)c2)cc1NC(=O)c1ccc2[nH]ccc2c1	220	> 10000	4430	3040	
Cc1ccc(C(=O)Nc2ccc(CN3CCN(C)CC3)c(C(F)(F)F)c2)cc1NC(=O)c1cnc(NC(C)C)nc1	340	43	1730	860	
CNc1ncc(C(=O)Nc2cc(C(=O)Nc3ccc(CN4CCN(C)CC4)c(C(F)(F)F)c3)ccc2C)cn1	290	120	> 20000	2750	
Cc1ccc(C(=O)Nc2ccc(CN3CCN(C)CC3)c(C(F)(F)F)c2)cc1NC(=O)c1cncnc1	670	1920	> 20000	> 20000	
Cc1ccc(C(=O)Nc2ccc(CN3CCN(C)CC3)c(C(F)(F)F)c2)cc1NC(=O)c1ccccc1	240	> 10000	6910	5030	
Cc1ccc(C(=O)Nc2ccc(CN3CCN(C)CC3)c(C(F)(F)F)c2)cc1NC(=O)c1cnc(N(C)C)nc1	300	5540	6960	2490	
CCCS(=O)(=O)Nc1ccc(F)c(C(=O)c2c[nH]c3ncc(-c4ccc(Cl)cc4)cc23)c1F [VEMURAFENIB]			480	> 20000	inhibition [10]: inactive; inhibition [11]: inactive
Cc1ccc(C(=O)Nc2ccc(CN3CCN(C)CC3)c(C(F)(F)F)c2)cc1NC(=O)c1cnc2[nH]ccc2c1	51	8	130	450	IC50 [5]: 480 nM; IC50 [6]: 220 nM; IC50 [7]: 1330 nM; IC50 [8]: 170 nM; IC50 [9]: 670 nM; inhibition [12]: Active; inhibition [13]: Active; inhibition [14]: Active; inhibition [15]: Dose-dependent effect; inhibition [16]: Dose-dependent effect; inhibition [17]: Dose-dependent effect; inhibition [18]: Dose-dependent effect; inhibition [19]: Dose-dependent effect; inhibition [20]: Dose-dependent effect; inhibition [21]: Dose-dependent effect; inhibition [22]: Dose-dependent effect; inhibition [23]: Dose-dependent effect; inhibition [24]: Dose-dependent effect; inhibition [11]: Active; inhibition [25]: Active
CC(C)c1ccc(C(=O)Nc2ccc(CN3CCN(C)CC3)c(C(F)(F)F)c2)cc1NC(=O)c1cnc2[nH]ccc2c1	290	160	2270	1900	
CN1CCN(Cc2ccc(NC(=O)c3cccc(NC(=O)c4cnc5[nH]ccc5c4)c3)cc2C(F)(F)F)CC1	48	680	1070	1730	
Cc1ccc(C(=O)Nc2ccc(CN3CCN(C)CC3)c(C(F)(F)F)c2)cc1NC(=O)c1cnccn1	280	3900	> 20000	> 20000	
Cc1ccc(C(=O)Nc2ccc(CN3CCN(C)CC3)c(C(F)(F)F)c2)cc1NC(=O)c1cccnc1	551	550	14000	> 20000	
CCNc1ncc(C(=O)Nc2cc(C(=O)Nc3ccc(CN4CCN(C)CC4)c(C(F)(F)F)c3)ccc2C)cn1	510	130	1090	2400	
Cc1ccc(C(=O)Nc2ccc(CN3CCN(C)CC3)c(C(F)(F)F)c2)cc1NC(=O)c1cnc(NC2CC2)nc1	390	44	2960	1440	
